According to ChEMBL document CHEMBL4689842, “EUbOPEN Chemogenomics Library wave 1” (2021):

Test system: Fibroblast
Assay: Multiplex assay against human fibroblast
Assay type: toxicity, cell-based
Method in brief: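 Phenotypes for tubulin, mitochondrial mass and membrane permeability are expressed as per cents of healthy-nucleus cells. Cells were stained live at seeding with Hoechst33342, BioTracker Green Microtubule Cytoskeleton Dye, MitoTracker Red and Annexin V Alexa Fluor 680, then imaged after compound addition on a CQ1 microscope at 37°C and 5% CO2. Machine-learning gating in CellPathfinder separated Hoechst high-intensity objects from normal cells, divided normal cells by nuclear state (healthy, pyknosed, fragmented) and divided pyknosed cells into mitotic or apoptotic.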

[1] = 12 h, 1 µM, compound concentration 1 uM, replicate 1
[2] = 12 h, 1 µM, compound concentration 1 uM, replicate 2
[3] = 12 h, 10 µM, compound concentration 10 uM, replicate 1
[4] = 12 h, 10 µM, compound concentration 10 uM, replicate 2
[5] = 24 h, 1 µM, compound concentration 1 uM, replicate 1
[6] = 24 h, 1 µM, compound concentration 1 uM, replicate 2
[7] = 24 h, 10 µM, compound concentration 10 uM, replicate 1
[8] = 24 h, 10 µM, compound concentration 10 uM, replicate 2
[9] = 48 h, 1 µM, compound concentration 1 uM, replicate 1
[10] = 48 h, 1 µM, compound concentration 1 uM, replicate 2
[11] = 48 h, 10 µM, compound concentration 10 uM, replicate 1
[12] = 48 h, 10 µM, compound concentration 10 uM, replicate 2

Q: With `CCc1nn(CCCN2CCN(c3cccc(Cl)c3)CC2)c(=O)n1CCOc1ccccc1.Cl` [NEFAZODONE HYDROCHLORIDE] as the molecule, how does the “Population Apoptotic (%)” value [1] read?
A: 60%

Q: And the “Population Fragmented Nuclei (%)” value [1]?
A: 16%

Q: And the “Population Healthy Nuclei (%)” value [1]?
A: 47%

Q: What about the “Population Hoechst High Intensity Objects (%)” value [1] of the same molecule?
A: 13%

Q: And the “Population Membrane Permeable-Phenotype (%)” value [1]?
A: 31%

Q: And the “Population Mitochondria Different-Phenotype (%)” value [1]?
A: 10%

Q: And the “Population Mitotic Cells (%)” value [1]?
A: 40%

Q: What about the “Population Normal (%)” value [1] of the same molecule?
A: 86%

Q: What about the “Population Pyknosed Nuclei (%)” value [1] of the same molecule?
A: 35%

Q: And the “Population Tubulin-Different-Phenotype (%)” value [1]?
A: 75%

Q: What about the “Total Cell Count” value [1] of the same molecule?
A: 176

Q: And the “Population Apoptotic (%)” value [2]?
A: 0%

Q: What about the “Population Fragmented Nuclei (%)” value [2] of the same molecule?
A: 8%

Q: And the “Population Healthy Nuclei (%)” value [2]?
A: 89%

Q: What about the “Population Hoechst High Intensity Objects (%)” value [2] of the same molecule?
A: 6%

Q: And the “Population Membrane Permeable-Phenotype (%)” value [2]?
A: 3%

Q: What about the “Population Mitochondria Different-Phenotype (%)” value [2] of the same molecule?
A: 9%

Q: And the “Population Mitotic Cells (%)” value [2]?
A: 100%

Q: And the “Population Normal (%)” value [2]?
A: 93%

Q: What about the “Population Pyknosed Nuclei (%)” value [2] of the same molecule?
A: 1%

Q: What about the “Population Tubulin-Different-Phenotype (%)” value [2] of the same molecule?
A: 29%

Q: And the “Total Cell Count” value [2]?
A: 68

Q: What about the “Population Apoptotic (%)” value [3] of the same molecule?
A: 81%

Q: And the “Population Fragmented Nuclei (%)” value [3]?
A: 24%

Q: What about the “Population Healthy Nuclei (%)” value [3] of the same molecule?
A: 45%

Q: And the “Population Hoechst High Intensity Objects (%)” value [3]?
A: 10%

Q: What about the “Population Membrane Permeable-Phenotype (%)” value [3] of the same molecule?
A: 1%

Q: What about the “Population Mitochondria Different-Phenotype (%)” value [3] of the same molecule?
A: 84%

Q: And the “Population Mitotic Cells (%)” value [3]?
A: 18%

Q: What about the “Population Normal (%)” value [3] of the same molecule?
A: 89%

Q: And the “Population Pyknosed Nuclei (%)” value [3]?
A: 30%

Q: What about the “Population Tubulin-Different-Phenotype (%)” value [3] of the same molecule?
A: 96%

Q: What about the “Total Cell Count” value [3] of the same molecule?
A: 157

Q: What about the “Population Apoptotic (%)” value [4] of the same molecule?
A: 69%

Q: What about the “Population Fragmented Nuclei (%)” value [4] of the same molecule?
A: 9%

Q: And the “Population Healthy Nuclei (%)” value [4]?
A: 69%

Q: And the “Population Hoechst High Intensity Objects (%)” value [4]?
A: 3%

Q: And the “Population Membrane Permeable-Phenotype (%)” value [4]?
A: 60%

Q: What about the “Population Mitochondria Different-Phenotype (%)” value [4] of the same molecule?
A: 97%

Q: And the “Population Mitotic Cells (%)” value [4]?
A: 30%

Q: What about the “Population Normal (%)” value [4] of the same molecule?
A: 96%

Q: And the “Population Pyknosed Nuclei (%)” value [4]?
A: 20%

Q: And the “Population Tubulin-Different-Phenotype (%)” value [4]?
A: 97%

Q: What about the “Total Cell Count” value [4] of the same molecule?
A: 61

Q: What about the “Population Apoptotic (%)” value [5] of the same molecule?
A: 52%

Q: And the “Population Fragmented Nuclei (%)” value [5]?
A: 20%

Q: And the “Population Healthy Nuclei (%)” value [5]?
A: 57%

Q: What about the “Population Hoechst High Intensity Objects (%)” value [5] of the same molecule?
A: 14%

Q: And the “Population Membrane Permeable-Phenotype (%)” value [5]?
A: 16%

Q: What about the “Population Mitochondria Different-Phenotype (%)” value [5] of the same molecule?
A: 17%

Q: And the “Population Mitotic Cells (%)” value [5]?
A: 47%

Q: And the “Population Normal (%)” value [5]?
A: 85%

Q: What about the “Population Pyknosed Nuclei (%)” value [5] of the same molecule?
A: 22%

Q: What about the “Population Tubulin-Different-Phenotype (%)” value [5] of the same molecule?
A: 68%

Q: What about the “Total Cell Count” value [5] of the same molecule?
A: 175

Q: What about the “Population Apoptotic (%)” value [6] of the same molecule?
A: 50%

Q: What about the “Population Fragmented Nuclei (%)” value [6] of the same molecule?
A: 8%

Q: What about the “Population Healthy Nuclei (%)” value [6] of the same molecule?
A: 85%

Q: What about the “Population Hoechst High Intensity Objects (%)” value [6] of the same molecule?
A: 2%

Q: What about the “Population Membrane Permeable-Phenotype (%)” value [6] of the same molecule?
A: 1%

Q: And the “Population Mitochondria Different-Phenotype (%)” value [6]?
A: 15%

Q: And the “Population Mitotic Cells (%)” value [6]?
A: 50%

Q: What about the “Population Normal (%)” value [6] of the same molecule?
A: 97%

Q: And the “Population Pyknosed Nuclei (%)” value [6]?
A: 5%

Q: And the “Population Tubulin-Different-Phenotype (%)” value [6]?
A: 33%

Q: And the “Total Cell Count” value [6]?
A: 71

Q: What about the “Population Apoptotic (%)” value [7] of the same molecule?
A: 80%

Q: What about the “Population Fragmented Nuclei (%)” value [7] of the same molecule?
A: 23%

Q: What about the “Population Healthy Nuclei (%)” value [7] of the same molecule?
A: 58%

Q: And the “Population Hoechst High Intensity Objects (%)” value [7]?
A: 22%

Q: And the “Population Membrane Permeable-Phenotype (%)” value [7]?
A: 3%

Q: And the “Population Mitochondria Different-Phenotype (%)” value [7]?
A: 86%

Q: And the “Population Mitotic Cells (%)” value [7]?
A: 20%

Q: And the “Population Normal (%)” value [7]?
A: 77%

Q: And the “Population Pyknosed Nuclei (%)” value [7]?
A: 18%

Q: What about the “Population Tubulin-Different-Phenotype (%)” value [7] of the same molecule?
A: 100%

Q: And the “Total Cell Count” value [7]?
A: 177

Q: And the “Population Fragmented Nuclei (%)” value [8]?
A: 22%

Q: And the “Population Healthy Nuclei (%)” value [8]?
A: 56%

Q: And the “Population Hoechst High Intensity Objects (%)” value [8]?
A: 1%

Q: What about the “Population Membrane Permeable-Phenotype (%)” value [8] of the same molecule?
A: 80%

Q: What about the “Population Mitochondria Different-Phenotype (%)” value [8] of the same molecule?
A: 100%

Q: And the “Population Normal (%)” value [8]?
A: 98%

Q: And the “Population Pyknosed Nuclei (%)” value [8]?
A: 20%

Q: What about the “Total Cell Count” value [8] of the same molecule?
A: 72

Q: What about the “Population Apoptotic (%)” value [9] of the same molecule?
A: 43%

Q: And the “Population Fragmented Nuclei (%)” value [9]?
A: 30%

Q: What about the “Population Healthy Nuclei (%)” value [9] of the same molecule?
A: 58%

Q: And the “Population Hoechst High Intensity Objects (%)” value [9]?
A: 19%

Q: And the “Population Membrane Permeable-Phenotype (%)” value [9]?
A: 19%

Q: What about the “Population Mitochondria Different-Phenotype (%)” value [9] of the same molecule?
A: 5%

Q: What about the “Population Mitotic Cells (%)” value [9] of the same molecule?
A: 56%

Q: What about the “Population Normal (%)” value [9] of the same molecule?
A: 80%

Q: What about the “Population Pyknosed Nuclei (%)” value [9] of the same molecule?
A: 11%

Q: And the “Population Tubulin-Different-Phenotype (%)” value [9]?
A: 51%

Q: What about the “Total Cell Count” value [9] of the same molecule?
A: 178

Q: What about the “Population Apoptotic (%)” value [10] of the same molecule?
A: 50%

Q: And the “Population Healthy Nuclei (%)” value [10]?
A: 67%

Q: What about the “Population Hoechst High Intensity Objects (%)” value [10] of the same molecule?
A: 13%

Q: What about the “Population Membrane Permeable-Phenotype (%)” value [10] of the same molecule?
A: 6%

Q: What about the “Population Mitochondria Different-Phenotype (%)” value [10] of the same molecule?
A: 14%

Q: And the “Population Mitotic Cells (%)” value [10]?
A: 50%

Q: What about the “Population Normal (%)” value [10] of the same molecule?
A: 86%

Q: And the “Population Pyknosed Nuclei (%)” value [10]?
A: 1%

Q: What about the “Population Tubulin-Different-Phenotype (%)” value [10] of the same molecule?
A: 71%

Q: And the “Total Cell Count” value [10]?
A: 127

Q: And the “Population Apoptotic (%)” value [11]?
A: 85%

Q: And the “Population Fragmented Nuclei (%)” value [11]?
A: 40%

Q: What about the “Population Healthy Nuclei (%)” value [11] of the same molecule?
A: 55%

Q: What about the “Population Hoechst High Intensity Objects (%)” value [11] of the same molecule?
A: 34%

Q: What about the “Population Membrane Permeable-Phenotype (%)” value [11] of the same molecule?
A: 1%

Q: And the “Population Mitochondria Different-Phenotype (%)” value [11]?
A: 62%

Q: What about the “Population Mitotic Cells (%)” value [11] of the same molecule?
A: 14%

Q: And the “Population Normal (%)” value [11]?
A: 65%

Q: And the “Population Pyknosed Nuclei (%)” value [11]?
A: 4%

Q: And the “Population Tubulin-Different-Phenotype (%)” value [11]?
A: 96%

Q: And the “Total Cell Count” value [11]?
A: 257

Q: What about the “Population Apoptotic (%)” value [12] of the same molecule?
A: 50%

Q: And the “Population Fragmented Nuclei (%)” value [12]?
A: 43%

Q: And the “Population Healthy Nuclei (%)” value [12]?
A: 54%

Q: And the “Population Hoechst High Intensity Objects (%)” value [12]?
A: 25%

Q: And the “Population Membrane Permeable-Phenotype (%)” value [12]?
A: 2%

Q: What about the “Population Mitochondria Different-Phenotype (%)” value [12] of the same molecule?
A: 59%

Q: And the “Population Mitotic Cells (%)” value [12]?
A: 50%

Q: What about the “Population Normal (%)” value [12] of the same molecule?
A: 75%

Q: What about the “Population Pyknosed Nuclei (%)” value [12] of the same molecule?
A: 2%

Q: What about the “Population Tubulin-Different-Phenotype (%)” value [12] of the same molecule?
A: 95%

Q: What about the “Total Cell Count” value [12] of the same molecule?
A: 232
